In ChEMBL document CHEMBL4828755, “A sulfonyl fluoride derivative inhibits EGFRL858R/T790M/C797S by covalent modification of the catalytic lysine” (Eur J Med Chem, 2021):
pIC50: −log10 of the molar value. The source made the active and inactive calls. The calls are words filed in the database; no cut-off is given here.

Tests used:
[1] = target: Epidermal growth factor receptor (Homo sapiens, UniProt P00533, C797S/L858R/T790M); assay: Inhibition of EGFR L858R/T790M/C797S triple mutant (unknown origin) using fluoresceine-labelled poly-GT peptide as substrate incubated for 1 hr by TR-FRET assay
BaF3 [2] = assay: Cytotoxicity against mouse BaF3 cells harboring EGFR del19/T790M/C797S triple mutant assessed as inhibition of cell proliferation measured after 72 hrs by MTS assay; assay type: functional, cell-based
In short: (§1)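 Ba/F3 cells carrying the respective EGFR triple mutant, grown in RPMI-1640 with 2 mM glutamine and 10% FBS at 37°C, 5% CO2. Seeded 20000 cells/well and treated the same day with increasing concentrations (DMSO ≤0.1% final). Viability read by MTS after 72 h, expressed as % inhibition versus untreated controls; at least three independent experiments.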

BaF3 [3] = assay: Cytotoxicity against mouse BaF3 cells harboring EGFR L858R/T790M/C797S triple mutant assessed as inhibition of cell proliferation measured after 72 hrs by MTS assay; assay type: functional, cell-based; conditions: BaF3, 72 h; in short: as §1
[4] = target: Tyrosine-protein kinase Lck (Homo sapiens) (UniProt P06239); assay: Inhibition of human recombinant LCK at 1 uM by Z'-LYTE assay
In short: (§2)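 Z'-LYTE FRET kinase panel; phosphorylation of a reference peptide measured with ATP at each enzyme's Km. Compounds tested in 1% DMSO at 0.1 and/or 1 μM. Values are means of two independent experiments with standard deviations.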

[5] = target: Cyclin-dependent kinase 2 (Homo sapiens) (UniProt P24941); assay: Inhibition of human recombinant CDK2 at 1 uM by Z'-LYTE assay; in short: as §2
[6] = target: Proto-oncogene tyrosine-protein kinase Src (Homo sapiens) (UniProt P12931); assay: Inhibition of C-terminal His-tagged human recombinant SRC expressed in baculovirus expression system at 1 uM by Z'-LYTE assay; in short: as §2
[7] = target: Mitogen-activated protein kinase 3 (Homo sapiens) (UniProt P27361); assay: Inhibition of GST-tagged human full length recombinant ERK1 expressed in Escherichia coli at 1 uM by Z'-LYTE assay; in short: as §2
[8] = target: Tyrosine-protein kinase Blk (Homo sapiens) (UniProt P51451); assay: Inhibition of His-tagged human full length recombinant BLK expressed in baculovirus expression system at 1 uM by Z'-LYTE assay; in short: as §2
[9] = target: Mitogen-activated protein kinase 14 (Homo sapiens) (UniProt Q16539); assay: Inhibition of GST-tagged human full length recombinant p38 alpha expressed in Escherichia coli at 1 uM by Z'-LYTE assay; in short: as §2
[10] = target: Rho-associated protein kinase 1 (Homo sapiens) (UniProt Q13464); assay: Inhibition of GST-tagged human recombinant ROCK1 (1 to 535 residues) expressed in baculovirus expression system at 1 uM by Z'-LYTE assay; in short: as §2
[11] = target: Cyclin-dependent kinase 5 (Homo sapiens) (UniProt Q00535); assay: Inhibition of GST/His-tagged human full length recombinant CDK5 expressed in baculovirus expression system at 1 uM by Z'-LYTE assay; in short: as §2
[12] = target: Fibroblast growth factor receptor 4 (Homo sapiens) (UniProt P22455); assay: Inhibition of His-tagged human recombinant FGFR4 ([…] residues) expressed in baculovirus expression system at 1 uM by Z'-LYTE assay; in short: as §2
[13] = target: Tyrosine-protein kinase JAK1 (Homo sapiens) (UniProt P23458); assay: Inhibition of GST-tagged human recombinant JAK1 (866 to 1154 residues) expressed in baculovirus expression system at 1 uM by Z'-LYTE assay; in short: as §2
[14] = target: T1, Inhibitor of nuclear factor kappa-B kinase subunit beta (Homo sapiens) (UniProt O14920); assay: Inhibition of GST-tagged human full length recombinant IKKbeta expressed in baculovirus expression system at 1 uM by Z'-LYTE assay; in short: as §2
T1 sequence (whole entry): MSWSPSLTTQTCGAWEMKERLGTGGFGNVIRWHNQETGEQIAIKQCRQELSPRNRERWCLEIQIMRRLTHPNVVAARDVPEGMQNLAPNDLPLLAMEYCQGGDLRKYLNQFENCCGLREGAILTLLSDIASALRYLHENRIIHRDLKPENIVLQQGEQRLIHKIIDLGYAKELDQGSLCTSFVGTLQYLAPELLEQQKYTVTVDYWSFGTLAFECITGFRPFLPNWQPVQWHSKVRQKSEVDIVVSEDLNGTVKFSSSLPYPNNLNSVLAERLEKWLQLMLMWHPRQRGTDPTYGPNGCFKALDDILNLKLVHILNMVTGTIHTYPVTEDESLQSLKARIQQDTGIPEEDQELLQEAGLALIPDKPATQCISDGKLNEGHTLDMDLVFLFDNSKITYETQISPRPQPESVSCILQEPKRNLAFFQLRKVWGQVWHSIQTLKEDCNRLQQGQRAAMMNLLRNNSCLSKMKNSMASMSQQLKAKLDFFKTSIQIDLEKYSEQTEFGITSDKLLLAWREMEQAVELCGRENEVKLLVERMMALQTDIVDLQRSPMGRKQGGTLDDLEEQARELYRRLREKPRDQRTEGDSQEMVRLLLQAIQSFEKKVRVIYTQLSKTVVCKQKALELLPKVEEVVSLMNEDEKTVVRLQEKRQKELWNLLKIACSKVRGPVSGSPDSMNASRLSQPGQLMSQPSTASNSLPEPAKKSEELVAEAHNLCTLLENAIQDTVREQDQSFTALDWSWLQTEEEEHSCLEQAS

[15] = target: RAC-beta serine/threonine-protein kinase (Homo sapiens) (UniProt P31751); assay: Inhibition of His-tagged full length human recombinant AKT2 expressed in baculovirus expression system at 1 uM by Z'-LYTE assay; in short: as §2
[16] = target: T2, Aurora kinase A (Homo sapiens) (UniProt O14965); assay: Inhibition of His-tagged human full length recombinant AURKA expressed in baculovirus expression system at 1 uM by Z'-LYTE assay; in short: as §2
T2 sequence (whole entry): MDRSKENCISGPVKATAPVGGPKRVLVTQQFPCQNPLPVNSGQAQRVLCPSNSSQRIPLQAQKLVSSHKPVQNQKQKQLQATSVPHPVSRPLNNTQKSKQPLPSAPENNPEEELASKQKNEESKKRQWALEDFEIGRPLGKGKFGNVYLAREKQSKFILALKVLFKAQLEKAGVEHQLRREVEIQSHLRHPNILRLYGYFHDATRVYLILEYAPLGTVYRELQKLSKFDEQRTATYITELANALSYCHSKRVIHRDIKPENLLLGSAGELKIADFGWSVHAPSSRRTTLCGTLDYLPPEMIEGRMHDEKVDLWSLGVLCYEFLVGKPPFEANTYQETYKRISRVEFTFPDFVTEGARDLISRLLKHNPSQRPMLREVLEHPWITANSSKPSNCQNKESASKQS

[17] = target: Platelet-derived growth factor receptor alpha (Homo sapiens) (UniProt P16234); assay: Inhibition of GST-tagged human recombinant PDGFR alpha (550 to 1089 residues) expressed in baculovirus expression system at 1 uM by Z'-LYTE assay; in short: as §2
[18] = target: AMP-activated protein kinase, AMPK (Homo sapiens) (UniProt P54646+O43741+P54619+Q9UGJ0+Q9Y478+Q13131+Q9UGI9); assay: Inhibition of human recombinant AMPK at 1 uM by Z'-LYTE assay; assay type: protein-complex assay; in short: as §2
[19] = target: Vascular endothelial growth factor receptor 2 (Homo sapiens) (UniProt P35968); assay: Inhibition of His-tagged human recombinant VEGFR2 (789 to 1356 residues) expressed in baculovirus expression system at 1 uM by Z'-LYTE assay; in short: as §2

Sequence of Epidermal growth factor receptor (P00533 25-1210 T790M/C797S/L858R limits assumed): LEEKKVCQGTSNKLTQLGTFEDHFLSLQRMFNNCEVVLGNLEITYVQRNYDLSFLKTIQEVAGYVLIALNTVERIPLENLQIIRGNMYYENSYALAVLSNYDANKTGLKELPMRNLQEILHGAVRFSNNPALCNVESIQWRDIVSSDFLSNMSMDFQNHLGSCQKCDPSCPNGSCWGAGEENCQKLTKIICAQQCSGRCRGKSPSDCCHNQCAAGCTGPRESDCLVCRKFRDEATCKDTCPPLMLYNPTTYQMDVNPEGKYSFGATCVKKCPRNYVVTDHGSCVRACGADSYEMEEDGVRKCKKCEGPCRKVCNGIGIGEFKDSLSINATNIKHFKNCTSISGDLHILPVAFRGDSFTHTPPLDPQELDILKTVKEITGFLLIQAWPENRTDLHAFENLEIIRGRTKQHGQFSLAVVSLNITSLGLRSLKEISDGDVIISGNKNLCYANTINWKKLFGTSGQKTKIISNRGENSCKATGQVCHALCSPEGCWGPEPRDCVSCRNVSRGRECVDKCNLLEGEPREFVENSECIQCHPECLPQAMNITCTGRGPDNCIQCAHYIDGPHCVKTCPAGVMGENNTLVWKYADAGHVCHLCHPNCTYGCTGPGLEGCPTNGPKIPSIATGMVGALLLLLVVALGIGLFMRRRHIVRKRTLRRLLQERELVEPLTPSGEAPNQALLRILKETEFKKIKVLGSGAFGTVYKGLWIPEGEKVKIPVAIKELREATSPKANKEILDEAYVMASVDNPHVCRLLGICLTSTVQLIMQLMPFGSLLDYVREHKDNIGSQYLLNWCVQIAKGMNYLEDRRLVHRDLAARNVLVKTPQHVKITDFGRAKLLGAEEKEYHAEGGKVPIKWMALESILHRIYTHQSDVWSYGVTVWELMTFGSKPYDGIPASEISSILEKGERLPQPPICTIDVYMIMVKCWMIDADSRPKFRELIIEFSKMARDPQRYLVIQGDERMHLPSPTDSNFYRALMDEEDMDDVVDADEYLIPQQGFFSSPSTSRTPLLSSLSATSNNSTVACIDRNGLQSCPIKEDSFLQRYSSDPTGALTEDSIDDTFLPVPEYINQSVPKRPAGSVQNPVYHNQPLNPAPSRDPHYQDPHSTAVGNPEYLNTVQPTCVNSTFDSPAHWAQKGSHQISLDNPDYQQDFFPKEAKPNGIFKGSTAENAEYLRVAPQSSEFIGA
Sequence of Platelet-derived growth factor receptor alpha (Homo sapiens) (P16234 whole entry, the tested form may be a part): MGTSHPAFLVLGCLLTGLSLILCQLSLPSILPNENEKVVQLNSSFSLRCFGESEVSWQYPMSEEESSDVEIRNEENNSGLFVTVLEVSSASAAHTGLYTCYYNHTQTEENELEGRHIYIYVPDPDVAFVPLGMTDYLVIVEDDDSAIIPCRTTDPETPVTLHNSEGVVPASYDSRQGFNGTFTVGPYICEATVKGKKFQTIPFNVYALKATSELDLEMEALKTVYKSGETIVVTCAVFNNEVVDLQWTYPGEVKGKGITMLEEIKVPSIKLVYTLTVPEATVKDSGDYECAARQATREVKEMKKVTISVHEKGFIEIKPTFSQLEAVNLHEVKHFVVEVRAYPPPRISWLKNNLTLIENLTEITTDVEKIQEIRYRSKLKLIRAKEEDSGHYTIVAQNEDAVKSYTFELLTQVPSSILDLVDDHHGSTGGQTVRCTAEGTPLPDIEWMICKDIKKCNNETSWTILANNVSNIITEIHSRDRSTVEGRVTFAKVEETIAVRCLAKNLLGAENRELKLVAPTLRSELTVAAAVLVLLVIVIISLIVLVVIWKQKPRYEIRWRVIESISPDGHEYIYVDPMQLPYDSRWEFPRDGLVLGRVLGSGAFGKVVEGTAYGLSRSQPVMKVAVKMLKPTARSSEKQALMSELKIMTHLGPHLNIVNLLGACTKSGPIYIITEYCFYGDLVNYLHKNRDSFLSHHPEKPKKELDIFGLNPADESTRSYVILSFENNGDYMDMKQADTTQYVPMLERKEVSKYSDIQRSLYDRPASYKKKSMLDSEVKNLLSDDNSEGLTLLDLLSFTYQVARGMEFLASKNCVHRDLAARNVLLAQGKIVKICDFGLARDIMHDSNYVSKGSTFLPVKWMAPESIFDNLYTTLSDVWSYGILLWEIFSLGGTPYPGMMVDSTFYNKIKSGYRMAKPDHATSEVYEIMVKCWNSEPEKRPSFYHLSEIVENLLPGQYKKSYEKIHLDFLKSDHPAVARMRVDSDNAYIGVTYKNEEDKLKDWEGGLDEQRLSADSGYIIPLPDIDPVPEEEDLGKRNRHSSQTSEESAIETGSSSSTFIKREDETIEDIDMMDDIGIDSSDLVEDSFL
Sequence of Cyclin-dependent kinase 5 (Homo sapiens) (Q00535 whole entry, looked up): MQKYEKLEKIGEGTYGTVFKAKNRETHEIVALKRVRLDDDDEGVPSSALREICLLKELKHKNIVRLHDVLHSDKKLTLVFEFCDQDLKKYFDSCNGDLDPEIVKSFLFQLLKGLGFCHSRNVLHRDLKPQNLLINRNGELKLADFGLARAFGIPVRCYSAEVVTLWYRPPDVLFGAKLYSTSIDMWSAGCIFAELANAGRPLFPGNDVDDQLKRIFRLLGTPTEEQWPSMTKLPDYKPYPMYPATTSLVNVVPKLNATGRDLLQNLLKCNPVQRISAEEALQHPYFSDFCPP
Sequence of Mitogen-activated protein kinase 14 (Homo sapiens) (Q16539 whole entry, the tested form may be a part): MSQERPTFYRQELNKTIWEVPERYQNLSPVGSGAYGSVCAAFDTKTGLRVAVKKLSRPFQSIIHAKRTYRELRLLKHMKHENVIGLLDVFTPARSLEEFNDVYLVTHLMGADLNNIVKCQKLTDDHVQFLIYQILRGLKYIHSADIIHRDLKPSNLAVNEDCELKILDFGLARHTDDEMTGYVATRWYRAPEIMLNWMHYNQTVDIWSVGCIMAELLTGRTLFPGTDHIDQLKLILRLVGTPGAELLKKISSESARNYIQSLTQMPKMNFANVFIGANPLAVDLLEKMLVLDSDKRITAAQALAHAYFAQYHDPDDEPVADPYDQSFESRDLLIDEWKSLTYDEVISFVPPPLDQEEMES
Sequence of Tyrosine-protein kinase JAK1 (Homo sapiens) (P23458 whole entry, the tested form may be a part): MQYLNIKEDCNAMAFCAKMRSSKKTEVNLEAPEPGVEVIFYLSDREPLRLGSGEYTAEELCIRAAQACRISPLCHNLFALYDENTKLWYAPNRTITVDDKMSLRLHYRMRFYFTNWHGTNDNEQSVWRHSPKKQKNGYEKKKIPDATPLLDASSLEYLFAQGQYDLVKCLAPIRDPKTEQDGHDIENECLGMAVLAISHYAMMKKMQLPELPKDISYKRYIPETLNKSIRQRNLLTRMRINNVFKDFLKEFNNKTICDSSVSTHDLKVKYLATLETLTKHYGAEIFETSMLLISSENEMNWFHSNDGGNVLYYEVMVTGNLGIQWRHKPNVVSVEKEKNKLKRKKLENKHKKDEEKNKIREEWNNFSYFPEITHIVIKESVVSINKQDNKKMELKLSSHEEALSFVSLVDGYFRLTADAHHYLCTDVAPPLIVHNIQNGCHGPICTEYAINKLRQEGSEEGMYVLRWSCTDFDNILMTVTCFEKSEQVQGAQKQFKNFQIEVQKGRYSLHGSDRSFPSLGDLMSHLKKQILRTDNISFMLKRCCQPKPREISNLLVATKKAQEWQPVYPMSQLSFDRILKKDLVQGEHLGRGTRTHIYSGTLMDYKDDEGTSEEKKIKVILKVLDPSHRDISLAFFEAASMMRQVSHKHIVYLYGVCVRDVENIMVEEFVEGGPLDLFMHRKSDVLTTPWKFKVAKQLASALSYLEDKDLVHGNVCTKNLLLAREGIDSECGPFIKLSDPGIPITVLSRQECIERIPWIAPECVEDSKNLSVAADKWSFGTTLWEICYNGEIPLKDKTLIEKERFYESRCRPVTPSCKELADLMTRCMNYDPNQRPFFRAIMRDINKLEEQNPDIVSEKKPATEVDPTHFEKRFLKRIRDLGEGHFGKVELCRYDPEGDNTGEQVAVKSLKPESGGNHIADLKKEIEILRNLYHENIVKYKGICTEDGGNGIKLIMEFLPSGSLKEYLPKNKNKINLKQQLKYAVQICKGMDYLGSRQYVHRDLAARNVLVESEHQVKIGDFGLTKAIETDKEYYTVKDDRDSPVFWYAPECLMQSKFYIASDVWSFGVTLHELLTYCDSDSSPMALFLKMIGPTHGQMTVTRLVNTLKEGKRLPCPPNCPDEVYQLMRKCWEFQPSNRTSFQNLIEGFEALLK
Sequence of Fibroblast growth factor receptor 4 (Homo sapiens) (P22455 22-802 limits assumed): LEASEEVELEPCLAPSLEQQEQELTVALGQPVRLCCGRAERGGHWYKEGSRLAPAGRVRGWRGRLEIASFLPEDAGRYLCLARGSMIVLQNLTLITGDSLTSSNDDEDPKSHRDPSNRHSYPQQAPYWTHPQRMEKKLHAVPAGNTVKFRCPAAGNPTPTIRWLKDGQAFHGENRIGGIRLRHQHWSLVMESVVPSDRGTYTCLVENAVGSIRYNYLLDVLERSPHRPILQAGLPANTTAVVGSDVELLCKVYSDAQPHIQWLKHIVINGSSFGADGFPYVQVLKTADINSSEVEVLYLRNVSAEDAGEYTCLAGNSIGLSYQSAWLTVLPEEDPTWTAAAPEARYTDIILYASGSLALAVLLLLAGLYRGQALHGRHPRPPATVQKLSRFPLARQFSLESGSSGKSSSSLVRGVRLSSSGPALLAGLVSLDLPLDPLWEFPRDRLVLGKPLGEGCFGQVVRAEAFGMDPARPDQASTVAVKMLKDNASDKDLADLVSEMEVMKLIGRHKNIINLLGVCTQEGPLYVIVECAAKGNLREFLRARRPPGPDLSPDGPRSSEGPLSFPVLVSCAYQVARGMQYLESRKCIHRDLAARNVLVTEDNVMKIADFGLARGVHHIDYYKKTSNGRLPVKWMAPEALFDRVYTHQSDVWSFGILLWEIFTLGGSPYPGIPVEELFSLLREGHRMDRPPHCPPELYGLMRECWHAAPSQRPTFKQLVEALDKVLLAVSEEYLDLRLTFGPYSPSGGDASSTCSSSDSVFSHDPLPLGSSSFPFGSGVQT

COc1cc(N2CCN(C(C)=O)CC2)ccc1Nc1ncc(Cl)c(Nc2cccc(NCCS(=O)(=O)F)c2)n1
pIC50 [1]: 6.34

COc1cc(N2CCN(C(C)=O)CC2)ccc1Nc1ncc(Cl)c(Nc2cccc(NC(=O)CCl)c2)n1
pIC50 [1]: 6.02

COc1cc(N2CCN(C(C)=O)CC2)ccc1Nc1ncc(Cl)c(Nc2cccc(C(=O)Oc3ccc(F)cc3)c2)n1
pIC50 [1]: < 5.00

C=CS(=O)(=O)Nc1cccc(Nc2nc(Nc3ccc(N4CCN(C(C)=O)CC4)cc3OC)ncc2Cl)c1
pIC50 [1]: 6.17

C=CC(=O)Nc1cc(Nc2nccc(-c3cn(C)c4ccccc34)n2)c(OC)cc1N(C)CCN(C)C [OSIMERTINIB]
Activity (BaF3 [2]): inactive | pIC50 (BaF3 [3]): < 5.52

COc1cc(N2CCN(C(C)=O)CC2)ccc1Nc1ncc(Cl)c(Nc2cccc(NC(C)=O)c2)n1
inhibition [4]: inactive | inhibition [5]: inactive | inhibition [6]: inactive | inhibition [7]: inactive | pIC50 [1]: 5.96 | inhibition [8]: inactive | inhibition [9]: inactive | inhibition [10]: inactive | inhibition [11]: inactive | inhibition [12]: inactive | inhibition [13]: Active | inhibition [14]: inactive | inhibition [15]: inactive | inhibition [16]: inactive | inhibition [17]: Active | inhibition [18]: inactive | inhibition [19]: Active
